This is an account of results in ChEMBL document CHEMBL3272138, “Prostaglandins and congeners. 16. Synthesis and bronchodilator activity of dl-11-doexy-3-thiaprostaglandins” (1977).

The test system of experiment [1] is Cavia porcellus. Briefly: Bronchodilator activity in Hartley guinea pig assessed as inhibition of serotonin-induced bronchoconstriction at 3.2 mg/kg, iv administered 2 mins post serotonin challenge as 3 to 4 doses in 15 mins interval. Format: functional. The gist of the method:
(§1)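 Urethane (1.5 g/kg ip) anesthetized, gallamine-curarized, ventilated guinea pigs. Spasms were induced by 12-s iv jugular injections every 5 min to raise tracheal pressure 20–50 cm water: acetylcholine 40–150, histamine 5.6–22.5, or serotonin 7.5–30 μg/kg. The drug was given iv over 1 min, 2 min after three stable control spasms. Salts were given as such and esters in 10% aqueous ethanol. Spasm amplitude was expressed as percent variation vs control, with ≥4 animals per spasmogen.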

The test system of experiment [2] is Cavia porcellus. In words: Bronchodilator activity in Hartley guinea pig assessed as inhibition of histamine-induced bronchoconstriction at 3.2 mg/kg, iv administered 2 mins post histamine challenge as 3 to 4 doses in 15 mins interval. It is filed as functional. In a few lines: as §1
Experiment [3] relates to Cavia porcellus. In words: Bronchodilator activity in Hartley guinea pig assessed as inhibition of acetylcholine-induced bronchoconstriction at 3.2 mg/kg, iv administered 2 mins post acetylcholine challenge as 3 to 4 doses in 15 mins interval. Format: functional. The gist of the method:
as §1

The subject of experiment [4] is Cavia porcellus. In words: Bronchodilator activity in iv dosed Hartley guinea pig assessed as inhibition of histamine-induced bronchoconstriction administered 2 mins post histamine challenge as 3 to 4 doses in 15 mins interval. It is filed as functional. In a few lines: (§2)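 Guinea pigs under urethane anesthesia, gallamine-paralyzed and artificially ventilated (60 strokes/min). Bronchospasm was evoked by iv acetylcholine (40–150), histamine (5.6–22.5) or serotonin (7.5–30 μg/kg), giving a 20–50 cm water rise in tracheal pressure, every 5 min. Three or four log-spaced iv doses (esters in 10% aqueous ethanol) were given at 15-min intervals, with ≥4 animals per spasmogen. ED50 (–50% variation of the first spasm) came from a semilog regression; if never reached, ED50 > maximal dose.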

The subject of experiment [5] is Cavia porcellus. In words: Bronchodilator activity in iv dosed Hartley guinea pig assessed as inhibition of serotonin-induced bronchoconstriction administered 2 mins post serotonin challenge as 3 to 4 doses in 15 mins interval. It is filed as functional. In a few lines:
as §2

Experiment [6] concerns Cavia porcellus. Briefly: Bronchodilator activity in iv dosed Hartley guinea pig assessed as inhibition of acetylcholine-induced bronchoconstriction administered 2 mins post acetylcholine challenge as 3 to 4 doses in 15 mins interval. To be noted: for ED50: Cavia porcellus, Hartley, iv. Format: functional. The gist of the method: as §2
Experiment [7] has as its system Canis familiaris. Briefly: Bronchodilatory activity in anesthetized dog assessed as inhibition of pilocarpine-induced bronchospasms at 16 to 32 ug/kg administered through aerosol 15 mins post challenge measured up to 1 hr. It is filed as functional, Canis lupus familiaris. In a few lines:
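Anesthetized dogs receive a pilocarpine injection of 400 µg/kg, followed by a pilocarpine perfusion of 4 µg/kg/min, to produce a long-acting bronchospasm. Airway resistance must rise to at least 200-300% of the resting value. After a 15-min control period, compound is given by ultrasonic aerosol. Read-out is percent inhibition of the pilocarpine bronchoconstriction, followed over the 1 h experiment.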

Experiment [8] concerns Canis familiaris. Briefly: Bronchodilatory activity in anesthetized dog assessed as inhibition of pilocarpine-induced bronchospasms compound administered through aerosol 15 mins post challenge measured up to 1 hr. Format: functional. Particulars: Canis lupus familiaris, inhaled or nasal. In a few lines: (§3)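 In anesthetized dogs, a long-lasting bronchospasm was induced by pilocarpine, 400 µg/kg injection then 4 µg/kg/min perfusion, requiring an airway resistance increase of at least 200–300% over resting. After a 15-min control period, the compound was delivered by ultrasonic aerosol. Inhibition of bronchoconstriction was followed for the 1-h experiment.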

For experiment [9], the system named is Canis familiaris. Briefly: Bronchodilatory activity in anesthetized dog assessed as inhibition of pilocarpine-induced bronchospasms at 0.016 to 0.032 ug/kg administered through aerosol 15 mins post challenge measured up to 1 hr. It is filed as functional, Canis lupus familiaris. In a few lines: as §3

A word on the inhibition in vivo: it is the relative decrease from the control value, in per cent. Regarding `CCCCC[C@H](O)/C=C/C1CCC(=O)[C@@H]1CCCCCSCC(=O)O` (mixture of isomers), the inhibition in vivo at 3.2 mg/kg in [1], in [2] and in experiment [3] was less than 50% in each case.
As usually defined, the ED50 is the dose that gives a 50% effect, or the effect in half of the subjects. As to `CCCCC[C@H](O)/C=C/C1CCC(=O)C1CCCCCCC(=O)O` (mixture of isomers), the figures for the 50% effective dose (ED50) in experiment [4], in [5] and in experiment [6] were 0.0034 mg/kg, 0.000397 mg/kg and 0.032 mg/kg, respectively.
As to `CCCCC[C@](C)(O)/C=C/C1CCC(=O)[C@@H]1CCCSCC(=O)O` (mixture of isomers), the ED50 in experiment [4] came to 2.99 mg/kg. In addition, the inhibition in vivo at 3.2 mg/kg in experiment [1] and in experiment [3] was less than 50% in each case.
`CCCCC[C@H](O)/C=C/C1CCC(=O)[C@@H]1CCCSCC(=O)O` (mixture of isomers): the inhibition in vivo at 3.2 mg/kg in [1], in [2] and in experiment [3] was less than 50% in each case.
For `CC(C)NC[C@H](O)c1ccc(O)c(O)c1` [LEVISOPRENALINE], in experiment [7], the “inhibition (INH)” value was found to be 80%.
For the compound `CCCCC(C)(C)[C@H](O)/C=C/C1CCC(=O)[C@@H]1CCCCSCC(=O)O` (mixture of isomers), the ED50 was determined as 0.0242 mg/kg in experiment [4], 0.0523 mg/kg in experiment [5] and 0.604 mg/kg in [6].
For `CCCCC(C)(C)[C@@H](O)/C=C/C1CCC(=O)[C@@H]1CCCCSCC(=O)O` (mixture of isomers), the figures for the ED50 in experiment [4] and in [5] were 0.324 mg/kg and 0.032 mg/kg, respectively.
Take `CCCCC[C@@H](O)/C=C/C1CCC(=O)[C@@H]1CCCCCSCC(=O)O` (mixture of isomers): the inhibition in vivo at 3.2 mg/kg in experiment [1], in [2] and in [3] was less than 50% in each case.
`CCCCC[C@H](O)/C=C/C1CCC(=O)[C@@H]1CCCCSCC(=O)O` (mixture of isomers): the median effective dose (ED50) in experiment [4] came to 0.00507 mg/kg; in experiment [5], 0.00129 mg/kg; in experiment [8] it was 0.0016 mg/kg; in experiment [6] it was 0.00514 mg/kg.
As to `CCCCC[C@@H](O)/C=C/C1CCC(=O)[C@@H]1CCCCSCC(=O)O` (mixture of isomers), the ED50 in experiment [4] was 0.0113 mg/kg; in experiment [5], 0.0233 mg/kg. In experiment [6], the MED50 was found to be 0.2 mg/kg.
With `CCCCC(C)(C)[C@H](O)/C=C/C1CCC(=O)[C@@H]1CCCCCSCC(=O)O` (mixture of isomers), the inhibition in vivo at 3.2 mg/kg in experiment [1], in [2] and in experiment [3] was less than 50% each time.
In the case of `CCCCC[C@](C)(O)/C=C/C1CCC(=O)[C@@H]1CCCCSCC(=O)O` (mixture of isomers), the values for the ED50 in experiment [4], in [5] and in experiment [6] were 0.00185 mg/kg, 0.0054 mg/kg and 0.0193 mg/kg, respectively.
In the case of `CCCCCC(O)/C=C/C1C(O)CC(=O)C1CCCCCCC(=O)O` (stereo unspecified), the “inhibition (INH)” value in experiment [9] is listed as 70%.
`CCCCC[C@](C)(O)/C=C/C1CCC(=O)[C@@H]1CCCCCCC(=O)O` (mixture of isomers): the results for the ED50 in [4] and in experiment [5] were 0.00424 mg/kg and 0.00699 mg/kg, respectively. Further, the MED50 in [6] stood at 0.0032 mg/kg.
For the compound `CCCCC(C)(C)[C@H](O)/C=C/C1CCC(=O)[C@@H]1CCCCCCC(=O)O` (mixture of isomers), the ED50 in experiment [4] worked out at 0.00417 mg/kg; in experiment [5], 0.0259 mg/kg; in experiment [6], 0.0429 mg/kg.
